Screening results (PubChem)
In the library only some 4.1% were active in any assay of this set; here they are far more common.
KCC2 mod: KCC2 (human) Cl- transport modulation; Q9H2X9; KCC2 cells, thallium flux FluoZin-2 fluorescence; B-score of Tl+ flux slope (higher = more flux/activation; lower = inhibition) at 10 µM; actives 2.2% (n = 190,000);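 active = thallium flux slope and its plate-corrected score both differing from the plate sample mean at a set confidence after two filtering rounds, in either direction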;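 also: slope of fluorescence scaled to starting intensity during 10 to 20 s after thallium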
KCNQ1 inh: human KCNQ1 channel inhibition; B-score at 10 µM; CHO-K1 KCNQ1, FluxOR thallium flux fluorescence; stronger effect = higher value; AID 2642; actives 1.3% (n = 310,000);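 active = compounds whose thallium flux B-score, printed positive for inhibition, exceeds three library SD while starting fluorescence stays within three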;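 also: channel opened by potassium depolarization with thallium stimulus after 20 min compound exposure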
KCNK3 inh: human KCNK3 channel inhibition, primary screen | CHO-KCNK3 thallium flux, FluxOR fluorescence; stronger effect = lower value | B-score at 10 µM | actives 0.84% (n = 340,000) | AID 602410;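 active = B-score under library mean minus 4 SD, starting fluorescence ratio at most library mean plus 5 SD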;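 also: more negative B-score means stronger inhibition of thallium flux through KCNK3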
Target sequence (O14649 whole entry, looked up): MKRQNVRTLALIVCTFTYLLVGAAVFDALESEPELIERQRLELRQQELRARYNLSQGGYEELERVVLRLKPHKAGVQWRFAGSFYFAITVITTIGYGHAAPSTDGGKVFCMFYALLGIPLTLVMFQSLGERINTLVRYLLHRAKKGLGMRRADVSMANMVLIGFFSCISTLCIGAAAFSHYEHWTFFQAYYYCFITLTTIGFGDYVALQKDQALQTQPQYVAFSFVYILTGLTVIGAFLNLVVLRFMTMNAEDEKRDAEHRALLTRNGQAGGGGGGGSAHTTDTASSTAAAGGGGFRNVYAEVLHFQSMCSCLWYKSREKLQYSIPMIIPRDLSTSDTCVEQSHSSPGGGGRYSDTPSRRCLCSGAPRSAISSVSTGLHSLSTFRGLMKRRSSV
KCNK9 block: human KCNK9 channel inhibition | Q9NPC2 | HEK293 KCNK9, FluxOR thallium flux fluorescence; stronger effect = lower value | B-score at 10 µM | actives 1.2% (n = 310,000);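 active = ratio B-score over 3 SD below the library mean, with starting fluorescence within 5 SD of its mean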;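 also: negative B-score means less thallium flux so channel inhibition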
KCNQ1 act: potentiates or activates the human KCNQ1 potassium channel. CHO-K1 KCNQ1, thallium flux FluxOR fluorescence; stronger effect = higher value. P51787. actives 0.35% (n = 310,000). B-score at 10 µM;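 active = fluorescence ratio B-score, a plate-corrected score, at least three library SD, with initial intensity B-score within 5 SD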
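Assay system: stable KCNQ1 CHO-K1 line; medium: assay buffer, equal DMSO in all wells; timing: 90 min dye loading and 20 min compound exposure, both at room temperature; technique: kinetic FluxOR thallium fluorescence, 10-s 1-Hz baseline, 110-s post-stimulus read; read-out basis: B score of baseline-normalized fluorescence ratio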
hERG rescue: shields human hERG channel from block by proarrhythmic agents; Q12809; CHO-hERG, FluxOR thallium flux, dofetilide IC70 present; activation (rescue from dofetilide block), less the hit threshold, % at 10 µM; actives 0.51% (n = 310,000); AID 1511;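 active = activation above the mean of controls blocked by dofetilide plus 5 SD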;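 also: thallium influx through hERG after potassium depolarization seen as dye fluorescence rise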
* marks the source's active call; other numbers are inactive results; i = inactive; nt = not tested or not shown; ! = not confirmed by another sample.

SMILES	KCC2 mod	KCNQ1 inh	KCNK3 inh	KCNK9 block	KCNQ1 act	hERG rescue
CSc1ccc(C2NN=C(c3ccccc3)S2)cc1 (stereo not given)	nt	i	i	i	i	15.3*
CCN1CCN(Cc2ccc(NC(=O)c3cc(NC(=O)c4cc5cccc(OC)c5o4)cc(OC)c3)cc2C(F)(F)F)CC1	0.264	i	i	i	i	-32.9
O=C(Nc1ncc([N+](=O)[O-])s1)c1cccs1	nt	6*!	i	i	i	-5.4
Cc1ccc(C)c(C(=O)COC(=O)c2cc([N+](=O)[O-])ccc2N2CCOCC2)c1	nt	i	i	i	i	-13.8
CCc1cc2c(=O)n(CCC(C)C)c(=S)[nH]c2s1	72.7*	i	i	i	35*	25.8*
O=C(NCc1ccc2c(c1)OCO2)c1ccc(CSCc2cccc(Cl)c2)o1	0.108	i	i	-7.49*	i	-13.7
O=C(Cn1ncn2nc(-c3ccccc3)cc2c1=O)NCc1ccccn1	nt	i	i	i	i	-10.6
CN(C)S(=O)(=O)c1cc([N+](=O)[O-])ccc1N1CCCCCC1	-0.261	i	i	i	i	-1.5
Cc1cc(C)cc(C(=O)NCC(=O)NNC(=O)CSc2ccccc2F)c1	nt	nt	i	nt	nt	nt
CCOC(=O)c1c(NC(=O)c2ccc(C)cc2)sc2c1CC(C)(C)OC2	0.0924	8*	i	i	i	-6.8
Cc1ccc(C(=O)C(C)OC(=O)C2CCN(c3ccc(C(F)(F)F)cn3)CC2)cc1C (stereo not given)	nt	6*	i	i	i	-5.2
Cc1cc(C)c(S(=O)(=O)c2ccccc2)c(OC(=O)c2ccc(Cl)cc2Cl)n1	-0.00174	nt	i	nt	nt	nt
COc1cc(NC(=O)c2cc(-c3cccnc3)nc3ccc(C)cc23)c(OC)cc1Cl	nt	i	nt	i	i	6.5*
C=CCNC(=O)/C(C#N)=C/c1ccccc1[N+](=O)[O-]	0.371	i	i	i	i	-10.7
O=C(CN(C(=O)CNC(=O)c1ccco1)c1cccc(F)c1)NC1CCCCC1	nt	i	i	i	i	-7.3
COC(=O)Oc1ccc(/C=C/C(=O)OC(C)C)cc1OC(=O)OC	-0.141	i	i	i	i	6.6*
C(=C\c1nc(-c2ccccc2)no1)/c1ccccc1	0.175	i	i	i	i	-5.1
COc1ccc(S(=O)(=O)NC2(C(F)(F)F)N=C(c3ccccc3)NC2=O)cc1 (stereo not given)	-0.0127	i	i	-7.94*	i	-5.4
CC(NC(=O)CSC(=S)N1CCCC1)c1ccc(S(N)(=O)=O)cc1 (stereo not given)	nt	i	i	i	i	-3.3
Cc1nn(CC2CC2)c(=O)n1-c1ccc(F)cc1	-0.711	i	i	i	10*	-0.2
CN(C(=S)NC(=O)c1ccc(Cl)cc1)C1CCCCC1	nt	i	i	i	12*	-3.6
O=C(Nc1ccc(Cl)cc1C(F)(F)F)C(Sc1nnc(-c2cccs2)o1)c1ccccc1 (stereo not given)	0.888	6*	i	i	i	-11.7
Cc1cccc(OCCNC(=O)c2ccc(Oc3ccc(C(F)(F)F)cc3[N+](=O)[O-])cc2)c1	0.578	6*	-9.46*	i	i	-16.5
COc1ccc(CNS(=O)(=O)c2c(C(=O)N3CCCCC3)c(C)n(C)c2C)cc1	nt	i	i	i	i	-8.8
CSCCC(NS(=O)(=O)c1ccc2c(c1)OCCO2)C(=O)N(C)Cc1ccccc1F (stereo not given)	nt	nt	i	nt	nt	nt
SMILES	KCC2 mod	KCNQ1 inh	KCNK3 inh	KCNK9 block	KCNQ1 act	hERG rescue
COc1cc(/C=N/NC(=O)c2cc(-c3ccccc3)sc2N)cc(OC)c1OC	-0.093	i	nt	-7.83*	i	-7.7
S=C(NCCc1ccc(Cl)cc1)NCc1ccco1	1.63	i	i	i	i	-10.4
O=C(CSc1nccc(=O)[nH]1)NC1CCCCCC1	nt	nt	i	nt	nt	nt
CCCCOc1cc(=O)[nH]c(=O)[nH]1	nt	i	i	i	i	4.7*
CC(C)(C)N1C(=O)[C@H]2[C@@H](c3ccc(Br)cc3)N3C(=O)N(c4cccc(Br)c4)C(=O)[C@@]3(Cc3ccccc3)[C@H]2C1=O	nt	i	i	-6.87*	i	-3.6
Cc1ccc(S(=O)(=O)N(C)C)cc1NC(=O)C(C)OC(=O)c1cc[n+]([O-])cc1 (stereo not given)	nt	nt	i	nt	nt	nt
COc1ccccc1NC(=O)c1ccc2nc(-c3ccccc3)c(-c3ccccc3)nc2c1	0.0871	i	i	i	i	-17.0
